This note sets out measurements from ChEMBL document CHEMBL4038305, “Benzoxaborole Antimalarial Agents. Part 5. Lead Optimization of Novel Amide Pyrazinyloxy Benzoxaboroles and Identification of a Preclinical Candidate” (J Med Chem, 2017).

The source made the active and inactive calls. The rule behind the calls is not given here. Where only a bound is given, the exact number is not on record here.

Data set [1] concerns Salmonella typhimurium. The data set can be described thus: Genotoxicity in Salmonella typhimurium TA98 assessed as number of rrevertants per plate at 2 ug/plate in presence of rat liver S9 fraction by Ames test (reference value: 19 +/- 8). It counts as toxicity. To be noted: salmonella enterica subsp. enterica serovar typhimurium. For orientation: The Ames test uses bacterial strains that need an amino acid and regain growth without it when mutated back.

Data set [2] has as its system Salmonella typhimurium. The data set can be described thus: Genotoxicity in Salmonella typhimurium TA100 assessed as number of revertants per plate at 2 ug/plate in presence of rat liver S9 fraction by Ames test (reference value: 141 +/- 1). To be noted: salmonella enterica subsp. enterica serovar typhimurium. It counts as toxicity. An outline of the steps: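 TA100 positive control under S9 activation: 2-aminoanthracene at 2.0 μg/plate, plate incorporation, average revertants per plate.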

The test system of data set [3] is Salmonella typhimurium. The data set can be described thus: Genotoxicity in Salmonella typhimurium TA1535 assessed as number of revertants per plate at 2 ug/plate in presence of rat liver S9 fraction by Ames test (reference value: 10). It counts as toxicity. To be noted: salmonella enterica subsp. enterica serovar typhimurium.
For data set [4], the system named is Salmonella typhimurium. The data set can be described thus: Genotoxicity in Salmonella typhimurium TA1537 assessed as number of revertants per plate at 2 ug/plate in presence of rat liver S9 fraction by Ames test (reference value: 11 +/- 4). Type of data set: toxicity. As to conditions: salmonella enterica subsp. enterica serovar typhimurium.
Data set [5] has as its system Escherichia coli. The data set can be described thus: Genotoxicity in Escherichia coli WP2uvrA assessed as number of revertants per plate at 15 ug/plate in presence of rat liver S9 fraction by Ames test (reference value: 42 +/- 6). Type of data set: toxicity.
Data set [6] has as its system Escherichia coli. The data set can be described thus: Genotoxicity in Escherichia coli WP2uvrA assessed as number of revertants per plate at 1000 ug/plate in absence of rat liver S9 fraction by Ames test (reference value: 45 +/- 9). Type of data set: toxicity.
For data set [7], the system named is Plasmodium falciparum. The data set can be described thus: Antimalarial activity against Plasmodium falciparum NF54 infected in human erythrocytes assessed as reduction in [3H]-hypoxanthine incorporation preincubated for 24 hrs followed by [3H]-hypoxanthine addition measured after 24 hrs by scintillation counting method. Type of data set: functional, cell-based.

Data set [8] has as its system Plasmodium falciparum. The data set can be described thus: Antimalarial activity against Plasmodium falciparum K1 infected in human erythrocytes assessed as reduction in [3H]-hypoxanthine incorporation preincubated for 24 hrs followed by [3H]-hypoxanthine addition measured after 24 hrs by scintillation counting method. Type of data set: functional, cell-based.
Data set [9] concerns Plasmodium falciparum. The data set can be described thus: Antimalarial activity against Plasmodium falciparum TM90C2B infected in human erythrocytes assessed as reduction in [3H]-hypoxanthine incorporation preincubated for 24 hrs followed by [3H]-hypoxanthine addition measured after 24 hrs by scintillation counting method. It counts as functional, cell-based.
In data set [10] the test system is Plasmodium falciparum. Kind of data set: Antimalarial activity against Plasmodium falciparum Dd2 infected in human erythrocytes assessed as reduction in [3H]-hypoxanthine incorporation preincubated for 24 hrs followed by [3H]-hypoxanthine addition measured after 24 hrs by scintillation counting method. Type of data set: functional, cell-based.
For data set [11], the system named is Plasmodium falciparum. The data set can be described thus: Antimalarial activity against intraerythrocytic stage of Plasmodium falciparum assessed as time required for maximal killing effect at 10 times IC50 preincubated for 24 hrs followed by [3H]-hypoxanthine addition measured after 24 hrs by scintillation counting method. Type of data set: functional. In short, it runs like this:
(§1)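 In vitro P. falciparum parasite reduction ratio assay run at 10×, 30× and 100× IC50. Derived parameters: lag phase (time to maximal killing), PRR (parasites killed per life cycle) and PCT99.9% (time to clear 99.9% of the initial parasite population).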

The test system of data set [12] is Plasmodium falciparum. Kind of data set: Antimalarial activity against intraerythrocytic stage of Plasmodium falciparum assessed as parasite reduction ratio at 10 times IC50 preincubated for 24 hrs followed by [3H]-hypoxanthine addition measured after 24 hrs by scintillation counting method. Type of data set: functional. In short, it runs like this:
as §1

In data set [13] the test system is Plasmodium falciparum. Kind of data set: Antimalarial activity against intraerythrocytic stage of Plasmodium falciparum assessed as time required to clear 99.9% of initial parasite population at 10 times IC50 preincubated for 24 hrs followed by [3H]-hypoxanthine addition measured after 24 hrs by scintillation counting method. Type of data set: functional. An outline of the steps: as §1

Data set [14] relates to Salmonella typhimurium. Kind of data set: Genotoxicity in Salmonella typhimurium TA1537 assessed as number of revertants per plate at 75 ug/plate in absence of rat liver S9 fraction by Ames test (reference value: 19 +/- 9). Type of data set: toxicity. To be noted: salmonella enterica subsp. enterica serovar typhimurium.
The test system of a further data set is Plasmodium berghei. The data set can be described thus: Antimalarial activity against Plasmodium berghei infected in Swiss Webster mouse assessed as mouse survival rate at 30 mg/kg administered once daily via oral gavage for 4 consecutive days beginning 1 hr after infection measured from day 4 to day 20 post infection relative to control. It counts as functional. In short, it runs like this: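 P. berghei-infected erythrocytes taken from a previously infected mouse were injected intraperitoneally. Oral dosing, once daily for 4 consecutive days, began 1 h after infection, in polyethylene glycol 300/propylene glycol/water (55/25/20 by weight). Chloroquine at 30 mg/kg was the positive control, with a vehicle-only group. Percent survival was recorded daily from day 4 to day 20.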

The test system of data set [15] is Plasmodium falciparum. The data set can be described thus: Antimalarial activity against Plasmodium falciparum 3D7 0087/N9 infected in NOD/SCID IL2R gamma null mouse assessed as decrease in parasitemia at 2.5 to 50 mg/kg up to 7 days post infection. Type of data set: functional, organism-based. An outline of the steps: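 Human-erythrocyte-engrafted NODscidIL2Rγnull mice carrying P. falciparum Pf3D70087/N9 in peripheral blood; compound given orally once daily for four consecutive days.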

In data set [16] the test system is Plasmodium falciparum. Kind of data set: Antimalarial activity against Plasmodium falciparum T9/94 infected in human erythrocytes assessed as reduction in [3H]-hypoxanthine incorporation preincubated for 24 hrs followed by [3H]-hypoxanthine addition measured after 24 hrs by scintillation counting method. Type of data set: functional, cell-based.
The subject of data set [17] is Plasmodium falciparum. The data set can be described thus: Antimalarial activity against Plasmodium falciparum HB3 infected in human erythrocytes assessed as reduction in [3H]-hypoxanthine incorporation preincubated for 24 hrs followed by [3H]-hypoxanthine addition measured after 24 hrs by scintillation counting method. It counts as functional, cell-based.
In data set [18] the test system is Plasmodium falciparum. The data set can be described thus: Antimalarial activity against Plasmodium falciparum TM90C2A infected in human erythrocytes assessed as reduction in [3H]-hypoxanthine incorporation preincubated for 24 hrs followed by [3H]-hypoxanthine addition measured after 24 hrs by scintillation counting method. It counts as functional, cell-based.

Data set [19] relates to Plasmodium falciparum. The data set can be described thus: Antimalarial activity against Plasmodium falciparum V1/S infected in human erythrocytes assessed as reduction in [3H]-hypoxanthine incorporation preincubated for 24 hrs followed by [3H]-hypoxanthine addition measured after 24 hrs by scintillation counting method. It counts as functional, cell-based.
The subject of data set [20] is Salmonella typhimurium. Kind of data set: Genotoxicity in Salmonella typhimurium TA98 assessed as number of revertants per plate at 1 ug/plate in absence of rat liver S9 fraction by Ames test (reference value: 14 +/- 6). Type of data set: toxicity. To be noted: salmonella enterica subsp. enterica serovar typhimurium.
Data set [21] has as its system Plasmodium falciparum. The data set can be described thus: Antimalarial activity against chloroquine-resistant Plasmodium falciparum W2 infected in human erythrocytes after 48 hrs by YOYO-1 dye based flow cytometric analysis. To be noted: W2, 48 h. It counts as functional, cell-based. In short, it runs like this: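 P. falciparum W2 cultures were exposed to the compound for 48 h, with artemisinin and chloroquine as reference controls. IC50 was taken from two independent replicates.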
A general note: A flow cytometer gives signals particle by particle.

Data set [22] has as its system Plasmodium falciparum. Kind of data set: Antimalarial activity against Plasmodium falciparum 3D7 0087/N9 infected in NOD/SCID IL2R gamma null mouse assessed as decrease in parasitemia at 1 to 100 mg/kg up to 7 days post infection. It counts as functional, organism-based. In short, it runs like this: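 The P. falciparum 3D70087/N9 strain grew in the peripheral blood of NODscidIL2Rγnull mice engrafted with human erythrocytes. Compounds were given orally once a day for four consecutive days.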

As to `Nc1ccc2cc3ccccc3cc2c1` [2-AMINOANTHRACENE], the Activity with Salmonella typhimurium [1] was 524; with Salmonella typhimurium [2] it was 550; in the data set with Salmonella typhimurium [3], 163; with Salmonella typhimurium [4], 82; with Escherichia coli [5], 311.
As to `COS(C)(=O)=O` [METHANESULFONIC ACID METHYL ESTER], the Activity in the data set with Escherichia coli [6] was 357.
A word on the IC50: it is the concentration at which inhibition is half-maximal. Regarding `O=C1C(O)=C([C@H]2CC[C@H](c3ccc(Cl)cc3)CC2)C(=O)c2ccccc21` [ATOVAQUONE], the IC50 in the data set with Plasmodium falciparum [7] was 1 nM; in the data set with Plasmodium falciparum [8], 0.7 nM; in the data set with Plasmodium falciparum [9], above 35 nM; with Plasmodium falciparum [10] it was 2 nM. Moreover, the Time with Plasmodium falciparum [11] is 48 h. In addition, in the data set with Plasmodium falciparum [12], the “log(ratio)” value is 2.9. In addition, in the data set with Plasmodium falciparum [13], the T99.9% came out at 81 h.
Regarding `Nc1c2ccccc2nc2ccccc12` [AMINACRINE], the Activity in the data set on Salmonella typhimurium [14] is on record as 430.
Regarding `CCN(CC)CCCC(C)Nc1ccnc2cc(Cl)ccc12` (stereo not given) [CHLOROQUINE], the survival at 30 mg/kg in the data set on Plasmodium berghei stood at 100%. Further, the outcome in the data set on Plasmodium falciparum [15] was Active. Besides, the Time in the data set with Plasmodium falciparum [11] was determined as 0 h. Besides, the T99.9% in the data set with Plasmodium falciparum [13] stood at 34 h.
Regarding `CCc1nc(N)nc(N)c1-c1ccc(Cl)cc1` [PYRIMETHAMINE], the IC50 with Plasmodium falciparum [7] is 45 nM; in the data set with Plasmodium falciparum [8], above 20000 nM; in the data set on Plasmodium falciparum [16], 38 nM; in the data set with Plasmodium falciparum [17], 3380 nM; in the data set on Plasmodium falciparum [18], above 20000 nM; in the data set with Plasmodium falciparum [9] it was above 20000 nM. The IC50 in the data set on Plasmodium falciparum [10] and with Plasmodium falciparum [19] was above 20000 nM in each case. Besides, the Time in the data set with Plasmodium falciparum [11] turned out to be 24 h. Further, the “log(ratio)” value in the data set with Plasmodium falciparum [12] is given as 2.9. Also, the T99.9% in the data set on Plasmodium falciparum [13] amounted to 61 h.
Regarding `O=[N+]([O-])c1ccc2c(c1)Cc1ccccc1-2` [2-NITROFLUORENE], the Activity in the data set on Salmonella typhimurium [20] was found to be 162.
As to `C[C@@H]1CC[C@H]2[C@@H](C)C(=O)O[C@@H]3O[C@@]4(C)CC[C@@H]1[C@]32OO4` [ARTEMISININ], in the data set on Plasmodium falciparum [21], 6 nM corresponded to half-maximal inhibition (IC50). The outcome in the data set with Plasmodium falciparum [22] was Active. Further, the Time in the data set on Plasmodium falciparum [11] turned out to be 0 h. Further, the “log(ratio)” value in the data set on Plasmodium falciparum [12] is above 4.8. In addition, the T99.9% with Plasmodium falciparum [13] was below 24 h.
